These results are taken from ChEMBL document CHEMBL4842367, “Strategies toward Discovery of Potent and Orally Bioavailable Proteolysis Targeting Chimera Degraders of Androgen Receptor for the Treatment of Prostate Cancer” (J Med Chem, 2021).

Type in all cases: cell-based
For test [1], the target named is T1, Protein cereblon/Androgen receptor (Homo sapiens, UniProt P10275+Q96SW2). Put plainly: Protac activity at CRBN/AR in human VCAP cells assessed as induction of AR degradation at 1 uM by western blot analysis relative to control. The note with it: time 24.0 hrs. For orientation: A western blot detects proteins with antibodies after separation by electrophoresis.
T1 sequence (P10275 whole entry, looked up): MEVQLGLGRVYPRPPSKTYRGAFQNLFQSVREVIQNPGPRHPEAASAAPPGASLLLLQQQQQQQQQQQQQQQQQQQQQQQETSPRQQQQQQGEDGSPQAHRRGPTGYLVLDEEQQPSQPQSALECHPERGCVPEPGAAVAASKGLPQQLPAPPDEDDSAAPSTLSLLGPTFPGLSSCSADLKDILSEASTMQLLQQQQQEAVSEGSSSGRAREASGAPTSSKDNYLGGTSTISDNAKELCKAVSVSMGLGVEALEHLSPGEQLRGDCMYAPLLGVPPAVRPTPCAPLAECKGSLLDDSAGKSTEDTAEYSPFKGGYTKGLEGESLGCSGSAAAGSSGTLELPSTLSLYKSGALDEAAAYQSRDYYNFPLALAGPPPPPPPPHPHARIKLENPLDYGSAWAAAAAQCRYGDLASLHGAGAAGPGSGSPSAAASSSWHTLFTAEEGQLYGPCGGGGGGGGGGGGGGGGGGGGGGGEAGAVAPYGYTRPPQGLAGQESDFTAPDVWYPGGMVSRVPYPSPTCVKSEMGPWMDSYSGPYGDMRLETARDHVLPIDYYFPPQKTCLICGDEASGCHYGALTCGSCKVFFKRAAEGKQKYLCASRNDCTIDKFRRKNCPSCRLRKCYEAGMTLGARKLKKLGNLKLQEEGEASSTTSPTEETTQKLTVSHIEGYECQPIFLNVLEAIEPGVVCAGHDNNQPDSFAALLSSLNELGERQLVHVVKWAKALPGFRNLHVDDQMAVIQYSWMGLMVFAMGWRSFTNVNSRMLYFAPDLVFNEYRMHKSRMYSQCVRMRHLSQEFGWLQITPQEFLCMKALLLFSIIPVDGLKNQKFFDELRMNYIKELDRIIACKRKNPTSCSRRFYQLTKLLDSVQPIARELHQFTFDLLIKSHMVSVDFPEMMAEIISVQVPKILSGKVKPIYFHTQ
T1 sequence (Q96SW2 whole entry, looked up): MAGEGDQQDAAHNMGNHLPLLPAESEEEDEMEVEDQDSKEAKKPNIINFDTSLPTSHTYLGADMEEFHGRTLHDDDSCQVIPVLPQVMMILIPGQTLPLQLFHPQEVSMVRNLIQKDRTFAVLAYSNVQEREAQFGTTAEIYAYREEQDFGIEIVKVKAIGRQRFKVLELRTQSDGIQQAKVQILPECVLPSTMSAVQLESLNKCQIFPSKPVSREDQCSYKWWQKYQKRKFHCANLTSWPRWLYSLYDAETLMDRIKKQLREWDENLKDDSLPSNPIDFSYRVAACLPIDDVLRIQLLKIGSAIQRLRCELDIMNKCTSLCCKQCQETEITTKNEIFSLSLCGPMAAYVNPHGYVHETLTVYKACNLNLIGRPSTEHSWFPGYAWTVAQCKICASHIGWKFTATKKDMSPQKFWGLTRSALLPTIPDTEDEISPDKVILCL

Test [2] addresses T1, Protein cereblon/Androgen receptor. Put plainly: Protac activity at CRBN/AR in human VCaP cells assessed as induction of AR degradation at 0.1 uM measured after 24 hrs by western blot analysis relative to control.
Test [3] shares this target. Put plainly: Protac activity at CRBN/AR in human VCaP cells assessed as induction of AR degradation at 0.01 uM measured after 24 hrs by western blot analysis relative to control. Put shortly:
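VCaP cells treated 24 h at 1, 10, 100 and 1000 nM; lysed in RIPA with protease/phosphatase inhibitors, run on 4–12% SDS-PAGE, blotted to PVDF. AR bands background-subtracted and normalized to loading control; degradation relative to DMSO, average of three independent experiments.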

Test [4] has the same target. Put plainly: Protac activity at CRBN/AR in human VCaP cells assessed as induction of AR degradation at 0.001 uM measured after 24 hrs by western blot analysis relative to control.

As to `CC1(C)[C@H](NC(=O)c2ccc(N3CCN(CC4CC5(C4)CN(c4ccc6c(c4)C(=O)N(C4CCC(=O)NC4=O)C6=O)C5)CC3)cc2)C(C)(C)[C@H]1Oc1ccc(C#N)c(Cl)c1` (stereo not given in full), the Activity in test [1] was determined as 95%; in test [2], 97%; in test [3], 82%; in test [4], 30%.
Taken in the same sequence, the figures for `CC1(C)[C@H](NC(=O)c2ccc(NCCCNc3ccc4c(c3)C(=O)N(C3CCC(=O)NC3=O)C4=O)cc2)C(C)(C)[C@H]1Oc1ccc(C#N)c(Cl)c1` (stereo not given in full) were 70%, 63%, 25% and 0%.
Taken in the same sequence, the figures for `CC1(C)[C@H](NC(=O)c2ccc(N3CCN(CCNc4cccc5c4C(=O)N(C4CCC(=O)NC4=O)C5=O)CC3)cc2)C(C)(C)[C@H]1Oc1ccc(C#N)c(Cl)c1` (stereo not given in full) were 32%, 41%, 23% and below 5%.
Taken in the same sequence, the figures for `CC1(C)[C@H](NC(=O)c2ccc(N3CCN(CCCCCNc4ccc5c(c4)C(=O)N(C4CCC(=O)NC4=O)C5=O)CC3)cc2)C(C)(C)[C@H]1Oc1ccc(C#N)c(Cl)c1` (stereo not given in full) were 60%, 85%, 59% and 12%.
Turning to `CC1(C)[C@H](NC(=O)c2ccc(N3CCN(CC4CC5(CCN(c6ccc7c(c6)C(=O)N(C6CCC(=O)NC6=O)C7=O)C5)C4)CC3)cc2)C(C)(C)[C@H]1Oc1ccc(C#N)c(Cl)c1` (stereo not given in full), the Activity in test [1] is 51%; in test [2], 71%; in test [3], 56%; in test [4], 16%.
For `CC1(C)[C@H](NC(=O)c2ccc(N3CCN(CC4CCN(c5ccc6c(c5)C(=O)N(C5CCC(=O)NC5=O)C6=O)CC4)CC3)cc2)C(C)(C)[C@H]1Oc1ccc(C#N)c(F)c1` (stereo not given in full), the Activity in test [1] was 80%; in test [2], 75%; in test [3] it was 15%; in test [4] it was below 5%.
For `CC1(C)[C@@H](NC(=O)c2ccc(N3CCN(CC4CCN(c5ccc6c(c5)C(=O)N(C5CCC(=O)NC5=O)C6=O)CC4)CC3)cc2)C[C@@H]1Oc1ccc(C#N)c(Cl)c1` (stereo not given in full), the Activity is 90% in test [1], 75% in test [2], 19% in test [3] and below 5% in test [4].
As for `CC1(C)[C@H](NC(=O)c2ccc(NCCCCCCCCNc3ccc4c(c3)C(=O)N(C3CCC(=O)NC3=O)C4=O)cc2)C(C)(C)[C@H]1Oc1ccc(C#N)c(Cl)c1` (stereo not given in full), the Activity in test [1] was 73%; in test [2] it was 82%; in test [3] it was 76%; in test [4] it was 48%.
Taken in the same sequence, the figures for `CC1(C)[C@H](NC(=O)c2ccc(N3CCN(CCCNc4cccc5c4C(=O)N(C4CCC(=O)NC4=O)C5=O)CC3)cc2)C(C)(C)[C@H]1Oc1ccc(C#N)c(Cl)c1` (stereo not given in full) were 9%, below 5%, below 5% and below 5%.
For `CC1(C)[C@H](NC(=O)c2ccc(C(=O)N3CCN(C4CN(c5ccc6c(c5)C(=O)N(C5CCC(=O)NC5=O)C6=O)C4)CC3)cc2)C(C)(C)[C@H]1Oc1ccc(C#N)c(Cl)c1` (stereo not given in full), in that order: 83%, 95%, 83% and 71%.
Taken in the same sequence, the figures for `CC1(C)[C@H](NC(=O)c2ccc(N3CCC4(CC3)CC(Nc3ccc5c(c3)C(=O)N(C3CCC(=O)NC3=O)C5=O)C4)cc2)C(C)(C)[C@H]1Oc1ccc(C#N)c(Cl)c1` (stereo not given in full) were 88%, 82%, 16% and 0%.
For the compound `CC1(C)[C@H](NC(=O)c2ccc(N3CCN(C4CC5(C4)CN(c4ccc6c(c4)C(=O)N(C4CCC(=O)NC4=O)C6=O)C5)CC3)cc2)C(C)(C)[C@H]1Oc1ccc(C#N)c(Cl)c1` (stereo not given in full), the Activity in test [1] turned out to be 88%; in test [2], 93%; in test [3], 78%; in test [4], 37%.
Taken in the same sequence, the figures for `CC1(C)[C@H](NC(=O)c2ccc(NCCCCCCCNc3ccc4c(c3)C(=O)N(C3CCC(=O)NC3=O)C4=O)cc2)C(C)(C)[C@H]1Oc1ccc(C#N)c(Cl)c1` (stereo not given in full) were 62%, 79%, 58% and 28%.
Regarding `CC1(C)[C@H](NC(=O)c2ccc(NCCCCCNc3cccc4c3C(=O)N(C3CCC(=O)NC3=O)C4=O)cc2)C(C)(C)[C@H]1Oc1ccc(C#N)c(Cl)c1` (stereo not given in full), the Activity in test [1] was 38%; in test [2] it was 36%; in test [3], 9%; in test [4], below 5%.
Taken in the same sequence, the figures for `N#Cc1ccc(O[C@H]2C[C@H](NC(=O)c3ccc(N4CCN(CC5CCN(c6ccc7c(c6)C(=O)N(C6CCC(=O)NC6=O)C7=O)CC5)CC4)cc3)C2)cc1Cl` (stereo not given in full) were 39%, 25%, 30% and below 5%.
For `CC1(C)[C@H](NC(=O)c2ccc(N3CCC4(CCC(Nc5ccc6c(c5)C(=O)N(C5CCC(=O)NC5=O)C6=O)CC4)CC3)cc2)C(C)(C)[C@H]1Oc1ccc(C#N)c(Cl)c1` (stereo not given in full), in that order: 57%, 38%, 30% and 13%.
Taken in the same sequence, the figures for `CC1(C)[C@H](NC(=O)c2ccc(NCCCCCCNc3cccc4c3C(=O)N(C3CCC(=O)NC3=O)C4=O)cc2)C(C)(C)[C@H]1Oc1ccc(C#N)c(Cl)c1` (stereo not given in full) were 48%, 43%, 22% and 10%.
For the compound `CC1(C)[C@H](NC(=O)c2ccc(N3CCN(CCCCNc4ccc5c(c4)C(=O)N(C4CCC(=O)NC4=O)C5=O)CC3)cc2)C(C)(C)[C@H]1Oc1ccc(C#N)c(Cl)c1` (stereo not given in full), the Activity was 82% in test [1], 84% in test [2], 63% in test [3] and 42% in test [4].
Taken in the same sequence, the figures for `CC1(C)[C@H](NC(=O)c2ccc(N3CCN(CCCCNc4cccc5c4C(=O)N(C4CCC(=O)NC4=O)C5=O)CC3)cc2)C(C)(C)[C@H]1Oc1ccc(C#N)c(Cl)c1` (stereo not given in full) were 32%, 47%, 40% and 7%.
For `CC1(C)[C@H](NC(=O)c2ccc(N3CCN(CC4CCN(c5ccc6c(c5)C(=O)N(C5CCC(=O)NC5=O)C6=O)CC4)CC3)cc2)C(C)(C)[C@H]1Oc1cnc(C#N)c(C(F)(F)F)c1` (stereo not given in full), in that order: 41%, 33%, 12% and 6%.
For `CC1(C)[C@H](NC(=O)c2ccc(N3CCN(CC4CCN(c5ccc6c(c5)C(=O)N(C5CCC(=O)NC5=O)C6=O)CC4)CC3)cc2)C(C)(C)[C@H]1Oc1ccc(C#N)c(C(F)(F)F)c1` (stereo not given in full), in that order: 90%, 87%, 45% and 22%.
`CC1(C)[C@H](NC(=O)c2ccc(N3CCN(C4CCC5(CC4)CN(c4ccc6c(c4)C(=O)N(C4CCC(=O)NC4=O)C6=O)C5)CC3)cc2)C(C)(C)[C@H]1Oc1ccc(C#N)c(Cl)c1` (stereo not given in full): the Activity was determined as 82% in test [1], 73% in test [2], 48% in test [3] and 15% in test [4].
For `CC1(C)[C@H](NC(=O)c2ccc(N3CCN(C4CC5(CCN(c6ccc7c(c6)C(=O)N(C6CCC(=O)NC6=O)C7=O)C5)C4)CC3)cc2)C(C)(C)[C@H]1Oc1ccc(C#N)c(Cl)c1` (stereo not given in full), in that order: 84%, 87%, 80% and 38%.
Regarding `CC1(C)[C@H](NC(=O)c2ccc(C(=O)N3CCN(CC4CCN(c5ccc6c(c5)C(=O)N(C5CCC(=O)NC5=O)C6=O)CC4)CC3)cc2)C(C)(C)[C@H]1Oc1ccc(C#N)c(Cl)c1` (stereo not given in full), the Activity in test [1] is […]; in test [4], 76%.
For the compound `CC1(C)[C@H](NC(=O)c2ccc(C(=O)N3CCN(CC4CN(c5ccc6c(c5)C(=O)N(C5CCC(=O)NC5=O)C6=O)C4)CC3)cc2)C(C)(C)[C@H]1Oc1ccc(C#N)c(Cl)c1` (stereo not given in full), the Activity in test [1] came out at 79%; in test [2], 96%; in test [3], 92%; in test [4] it was 65%.
With `CC1(C)[C@H](NC(=O)c2ccc(NCCCCNc3ccc4c(c3)C(=O)N(C3CCC(=O)NC3=O)C4=O)cc2)C(C)(C)[C@H]1Oc1ccc(C#N)c(Cl)c1` (stereo not given in full), the Activity in test [1] amounted to 21%; in test [2], 55%; in test [3], 76%; in test [4] it was 42%.
With `CC1(C)[C@H](NC(=O)c2ccc(N3CCN(C4CN(c5ccc6c(c5)C(=O)N(C5CCC(=O)NC5=O)C6=O)C4)CC3)cc2)C(C)(C)[C@H]1Oc1ccc(C#N)c(Cl)c1` (stereo not given in full), the Activity is 73% in test [1], 91% in test [2], 77% in test [3] and 54% in test [4].
For `CC1(C)[C@H](NC(=O)c2ccc(N3CCN(C4CCC5(CC4)CCN(c4ccc6c(c4)C(=O)N(C4CCC(=O)NC4=O)C6=O)CC5)CC3)cc2)C(C)(C)[C@H]1Oc1ccc(C#N)c(Cl)c1` (stereo not given in full), in that order: 80%, 67%, 38% and 14%.
